In ChEMBL document CHEMBL4152262, “Design, synthesis and evaluation of novel multi-target-directed ligands for treatment of Alzheimer's disease based on coumarin and lipoic acid scaffolds” (Eur J Med Chem, 2018):
pIC50: −log10 of the molar value.

Columns and labels:
SH-SY5Y [1] = experiment: Neuroprotection against H2O2-induced cell death in human SH-SY5Y cells assessed as cell viability at 100 uM preincubated for 3 hrs followed by H2O2 addition measured after 24 hrs by MTT assay relative to control; details: read-out: Activity
SH-SY5Y [2] = experiment: Inhibition of amyloid beta (1 to 42) (unknown origin)-induced cell death in human SH-SY5Y cells assessed as cell viability at 100 uM preincubated for 3 hrs followed by amyloid beta (1 to 42) addition measured after 24 hrs by MTT assay relative to control; details: read-out: Activity
PC-12 [3] = experiment: Neuroprotection against H2O2-induced cell death in rat PC12 cells assessed as cell viability at 10 uM preincubated for 3 hrs followed by H2O2 stimulation measured after 2 hrs by MTT assay (reference value: 25.2 to 41.8%); assay type: functional; details: read-out: Activity
PC-12 [4] = experiment: Neuroprotection against H2O2-induced cell death in rat PC12 cells assessed as increase in cell viability preincubated for 3 hrs followed by H2O2 stimulation measured after 2 hrs by MTT assay; assay type: functional, cell-based
PC-12 [5] = experiment: Inhibition of H2O2-induced ROS generation in rat PC12 cells assessed as intracellular ROS level at 1 uM preincubated for 6 hrs followed by H2O2 addition measured after 18 hrs by DCFH-DA staining based fluorimetric method relative to control; assay type: functional; set-up: scale not given: the % may be the effect or the level left
In short: (§1)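 PC12 cells at 1×10^4/well in RPMI with 10% FBS and penicillin/streptomycin, 24 h at 37 °C, 5% CO2. Test samples (1, 5, 10, 50 µM; ≤0.5% DMSO) for 6 h, PBS wash, then H2O2 150 µM for 18 h. Loaded with 10 µM DCFH-DA for 30 min at 37 °C in the dark, washed twice. DCF fluorescence read at ex 485/em 528 nm as % of untreated control. Three independent experiments, mean ± SEM.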

[6] = Inhibition of soybean 15-LOX assessed as reduction in conversion of linoleic acid to 13-hydroperoxylinoleic acid by spectrophotometric method; set-up: species or system Glycine max
In short: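 Soybean lipoxygenase type 1-B (final 167 U/mL) with compound (DMSO stock diluted in 0.1 M phosphate buffer pH 8) and linoleic acid (134 mM in ethanol) at room temperature. Formation of 13-hydroperoxylinoleic acid followed spectrophotometrically at 234 nm.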

PC-12 [7] = experiment: Neuroprotection against H2O2-induced cell death in rat PC12 cells assessed as cell viability at 1 uM preincubated for 3 hrs followed by H2O2 stimulation measured after 2 hrs by MTT assay (reference value: 25.2 to 41.8%); assay type: functional; details: read-out: Activity
SH-SY5Y [8] = experiment: Inhibition of amyloid beta (1 to 42) (unknown origin)-induced cell death in human SH-SY5Y cells assessed as cell viability at 50 uM preincubated for 3 hrs followed by amyloid beta (1 to 42) addition measured after 24 hrs by MTT assay relative to control; assay type: functional; details: read-out: Activity
In short: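 SH-SY5Y cells grown in DMEM with 10% FBS, 1% L-glutamine and antibiotics, seeded at 5×10^3/well. Pretreated 3 h with compound (10 or 50 µM), then Aβ1-42 10 µM added for 24 h. MTT, formazan dissolved in DMSO, A570. Viability as blank-corrected % of untreated control; three independent experiments, mean ± SEM.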

PC-12 [9] = experiment: Neuroprotection against H2O2-induced cell death in rat PC12 cells assessed as cell viability at 0.1 uM preincubated for 3 hrs followed by H2O2 stimulation measured after 2 hrs by MTT assay (reference value: 25.2 to 41.8%); assay type: functional; details: read-out: Activity
SH-SY5Y [10] = experiment: Neuroprotection against H2O2-induced cell death in human SH-SY5Y cells assessed as cell viability at 50 uM preincubated for 3 hrs followed by H2O2 addition measured after 24 hrs by MTT assay relative to control; assay type: functional; details: read-out: Activity
In short: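 SH-SY5Y cells grown in DMEM with 10% FBS, 1% L-glutamine and antibiotics, 5×10^3/well. Compound (10 or 50 µM) for 3 h before 250 µM H2O2, then 24 h incubation. MTT read at 570 nm after DMSO solubilization. Viability as blank-corrected % of untreated control; three independent experiments, mean ± SEM.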

PC-12 [11] = experiment: Cytotoxicity against rat PC12 cells assessed as effect on cell viability at 1 to 50 uM by MTT assay; assay type: cell-based; details: pc-12, 50 µM
Cholinesterase = Cholinesterase (Equus caballus, UniProt P81908); experiment: Inhibition of equine serum BuChE using butyrylthiocholine iodide as substrate pretreated for 5 mins followed by substrate addition by Ellman's method
Chain of Cholinesterase (P81908 whole entry): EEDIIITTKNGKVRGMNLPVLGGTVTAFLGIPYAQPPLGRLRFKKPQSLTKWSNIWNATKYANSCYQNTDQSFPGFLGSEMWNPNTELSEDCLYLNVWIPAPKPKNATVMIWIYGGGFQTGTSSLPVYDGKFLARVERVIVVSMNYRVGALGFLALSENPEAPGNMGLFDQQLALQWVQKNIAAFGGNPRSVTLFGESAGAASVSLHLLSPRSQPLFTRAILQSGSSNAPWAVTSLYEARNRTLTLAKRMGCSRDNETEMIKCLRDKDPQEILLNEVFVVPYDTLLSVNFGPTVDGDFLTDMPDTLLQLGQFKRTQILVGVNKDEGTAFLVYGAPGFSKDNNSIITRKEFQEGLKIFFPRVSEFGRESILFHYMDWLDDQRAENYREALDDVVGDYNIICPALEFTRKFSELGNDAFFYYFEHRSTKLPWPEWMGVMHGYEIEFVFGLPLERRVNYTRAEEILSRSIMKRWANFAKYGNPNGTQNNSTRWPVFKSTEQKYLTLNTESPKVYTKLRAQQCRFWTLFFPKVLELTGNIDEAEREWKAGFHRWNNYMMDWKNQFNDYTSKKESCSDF
In short: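 Ellman assay with horse serum BuChE (5 IU/mL) in 0.1 M phosphate buffer pH 8.0 with DTNB. Compound was preincubated with enzyme 5 min, then butyrylthiocholine iodide was added. Absorbance read at 412 nm. IC50 from a log concentration vs % inhibition curve; triplicate runs.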

PC-12 [12] = experiment: Neuroprotection against H2O2-induced cell death in rat PC12 cells assessed as cell viability at 5 uM preincubated for 3 hrs followed by H2O2 stimulation measured after 2 hrs by MTT assay (reference value: 25.2 to 41.8%); assay type: functional; details: read-out: Activity
[13] = target: Amyloid-beta precursor protein (Homo sapiens) (UniProt P05067); experiment: Inhibition of amyloid beta (1 to 42) (unknown origin) self-induced aggregation at 100 uM incubated for 48 hrs by thioflavin-T fluorescence assay relative to control
Chain of Amyloid-beta precursor protein (Homo sapiens) (P05067 whole entry): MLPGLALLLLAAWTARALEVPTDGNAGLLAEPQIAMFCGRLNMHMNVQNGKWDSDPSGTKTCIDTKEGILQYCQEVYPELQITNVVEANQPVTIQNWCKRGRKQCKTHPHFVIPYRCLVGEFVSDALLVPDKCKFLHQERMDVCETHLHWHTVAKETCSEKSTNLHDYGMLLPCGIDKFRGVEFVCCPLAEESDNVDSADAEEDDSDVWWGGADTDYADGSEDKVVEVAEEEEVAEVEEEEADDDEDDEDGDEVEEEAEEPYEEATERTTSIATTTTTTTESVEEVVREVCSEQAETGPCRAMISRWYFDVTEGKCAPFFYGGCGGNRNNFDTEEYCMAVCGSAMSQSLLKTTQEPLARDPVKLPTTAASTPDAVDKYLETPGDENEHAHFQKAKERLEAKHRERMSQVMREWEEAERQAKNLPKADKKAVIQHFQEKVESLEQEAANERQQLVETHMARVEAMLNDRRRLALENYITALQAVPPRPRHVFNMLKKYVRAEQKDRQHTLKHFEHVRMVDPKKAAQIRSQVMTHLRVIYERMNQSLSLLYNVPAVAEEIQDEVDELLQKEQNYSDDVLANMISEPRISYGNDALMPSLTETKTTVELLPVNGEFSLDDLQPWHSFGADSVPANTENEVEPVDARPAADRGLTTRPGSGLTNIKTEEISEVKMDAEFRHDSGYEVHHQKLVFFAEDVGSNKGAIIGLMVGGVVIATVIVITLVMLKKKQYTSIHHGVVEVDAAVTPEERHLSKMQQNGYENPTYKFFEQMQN

PC-12 [14] = experiment: Inhibition of H2O2-induced ROS generation in rat PC12 cells assessed as intracellular ROS level at 50 uM preincubated for 6 hrs followed by H2O2 addition measured after 18 hrs by DCFH-DA staining based fluorimetric method relative to control; assay type: functional; set-up: scale not given: the % may be the effect or the level left; in short: as §1
PC-12 [15] = experiment: Inhibition of H2O2-induced ROS generation in rat PC12 cells assessed as intracellular ROS level at 5 uM preincubated for 6 hrs followed by H2O2 addition measured after 18 hrs by DCFH-DA staining based fluorimetric method relative to control; assay type: functional; set-up: scale not given: the % may be the effect or the level left; in short: as §1
PC-12 [16] = experiment: Neuroprotection against H2O2-induced cell death in rat PC12 cells assessed as cell viability at 50 uM preincubated for 3 hrs followed by H2O2 stimulation measured after 2 hrs by MTT assay (reference value: 25.2 to 41.8%); assay type: functional; details: read-out: Activity
PC-12 [17] = experiment: Neuroprotection against H2O2-induced cell death in rat PC12 cells assessed as cell viability at 20 uM preincubated for 3 hrs followed by H2O2 stimulation measured after 2 hrs by MTT assay (reference value: 25.2 to 41.8%); assay type: functional; details: read-out: Activity
Acetylcholinesterase = Acetylcholinesterase (Electrophorus electricus, UniProt O42275); experiment: Inhibition of electric eel AChE using acetylthiocholine iodide as substrate pretreated for 5 mins followed by substrate addition by Ellman's method
Chain of Acetylcholinesterase (O42275 whole entry): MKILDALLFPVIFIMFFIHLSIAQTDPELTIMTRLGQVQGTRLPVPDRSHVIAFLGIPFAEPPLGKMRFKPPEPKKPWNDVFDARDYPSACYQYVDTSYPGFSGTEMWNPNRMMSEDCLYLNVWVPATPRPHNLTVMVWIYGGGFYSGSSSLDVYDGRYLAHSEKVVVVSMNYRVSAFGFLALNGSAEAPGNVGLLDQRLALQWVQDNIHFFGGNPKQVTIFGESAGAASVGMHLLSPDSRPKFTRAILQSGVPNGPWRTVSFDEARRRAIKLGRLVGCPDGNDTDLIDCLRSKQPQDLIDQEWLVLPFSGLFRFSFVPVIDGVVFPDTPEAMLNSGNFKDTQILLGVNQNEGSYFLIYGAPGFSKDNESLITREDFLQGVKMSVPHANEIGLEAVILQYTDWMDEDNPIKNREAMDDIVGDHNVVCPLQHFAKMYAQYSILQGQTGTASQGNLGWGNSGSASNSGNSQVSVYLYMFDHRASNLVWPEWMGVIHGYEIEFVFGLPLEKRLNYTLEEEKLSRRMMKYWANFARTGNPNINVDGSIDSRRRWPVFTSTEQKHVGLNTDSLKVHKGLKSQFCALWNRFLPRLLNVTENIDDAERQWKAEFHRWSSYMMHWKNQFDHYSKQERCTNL

PC-12 [18] = experiment: Inhibition of H2O2-induced ROS generation in rat PC12 cells preincubated for 6 hrs followed by H2O2 addition measured after 18 hrs by DCFH-DA staining based fluorimetric method; assay type: functional, cell-based; in short: as §1
PC-12 [19] = experiment: Inhibition of H2O2-induced ROS generation in rat PC12 cells assessed as intracellular ROS level at 10 uM preincubated for 6 hrs followed by H2O2 addition measured after 18 hrs by DCFH-DA staining based fluorimetric method relative to control; assay type: functional; set-up: scale not given: the % may be the effect or the level left; in short: as §1

SMILES	viability at 10 µM (PC-12 [3]) [%]	Activity (PC-12 [4])	pIC50 [6]	viability at 1 µM (PC-12 [7]) [%]	viability at 0.1 µM (PC-12 [9]) [%]	pIC50 (Cholinesterase)	viability at 5 µM (PC-12 [12]) [%]	viability at 50 µM (PC-12 [16]) [%]	viability at 20 µM (PC-12 [17]) [%]	pIC50 (Acetylcholinesterase)	other results
COc1cc2c(cc1OC)C(=O)C(CC1CCN(Cc3ccccc3)CC1)C2 (stereo unspecified) [DONEPEZIL]	–	–	–	–	–	–	–	–	–	–	viability at 100 µM (SH-SY5Y [1]): 33%; viability at 100 µM (SH-SY5Y [2]): 39.9%
Cc1cc(=O)oc2cc(OCCCn3cc(CNC(=O)CCCCC4CCSS4)nn3)ccc12 (stereo unspecified)	69.4	Dose-dependent effect	< 4.00	54.5	44.8	< 4.00	64.6	75.4	74.3	4.26	Activity (PC-12 [5]): 118.8%; viability at 50 µM (SH-SY5Y [8]): 72.9%; viability at 50 µM (SH-SY5Y [10]): 55.6%; Activity (PC-12 [11]): Non-Toxic; inhibition [13]: 26.6%; Activity (PC-12 [14]): 49.24%; Activity (PC-12 [15]): 131.54%; inhibition (PC-12 [18]): Dose-dependent effect; Activity (PC-12 [19]): 122.93%
CO[C@H]1/C=C/O[C@@]2(C)Oc3c(C)c(O)c4c(O)c(c(/C=N/N5CCN(C)CC5)c(O)c4c3C2=O)NC(=O)/C(C)=C\C=C\[C@H](C)[C@H](O)[C@@H](C)[C@@H](O)[C@@H](C)[C@H](OC(C)=O)[C@@H]1C	–	–	–	–	–	–	–	–	–	–	inhibition [13]: 27.5%
O=C(CCCCC1CCSS1)NCc1cn(CCCCOc2ccc3cc(-c4ccc(Cl)cc4)c(=O)oc3c2)nn1 (stereo unspecified)	61.8	Dose-dependent effect	< 4.00	46.2	38.8	4.28	52	74.9	68.4	< 4.00	–
O=C(CCCCC1CCSS1)NCc1cn(CCCOc2ccc3cc(C(=O)O)c(=O)oc3c2)nn1 (stereo unspecified)	59.9	Dose-dependent effect	< 4.00	52.1	43.4	< 4.00	57	73.5	66.8	< 4.00	–
O=C(CCCCC1CCSS1)NCc1cn(CCCOc2ccc3cc(-c4ccc(Cl)cc4)c(=O)oc3c2)nn1 (stereo unspecified)	67.8	Dose-dependent effect	< 4.00	49.3	40.9	< 4.00	60.6	79.4	75.6	< 4.00	–
COc1ccc(-c2cc3ccc(OCCCCCn4cc(CNC(=O)CCCCC5CCSS5)nn4)cc3oc2=O)cc1 (stereo unspecified)	45.5	Dose-dependent effect	< 4.00	37.1	34.5	< 4.00	41	52.8	49	< 4.00	–
O=C(O)CCCCC1CCSS1 (stereo not drawn) [LIPOIC ACID, ALPHA]	–	–	–	–	–	–	–	–	–	–	Activity (PC-12 [5]): 138.77%; Activity (PC-12 [14]): 55.9%; Activity (PC-12 [15]): 110.65%; Activity (PC-12 [19]): 105.72%
